For experiment [1], the target named is Dual specificity tyrosine-phosphorylation-regulated kinase 1B (Homo sapiens) (UniProt Q9Y463). As to the kind of experiment: Inhibition of human recombinant DYRK1B at 40 nM related to control ULK1.
Experiment [2] concerns the target T1, Serine/threonine-protein kinase Nek2 (Homo sapiens) (UniProt P51955).
T1 sequence (whole entry): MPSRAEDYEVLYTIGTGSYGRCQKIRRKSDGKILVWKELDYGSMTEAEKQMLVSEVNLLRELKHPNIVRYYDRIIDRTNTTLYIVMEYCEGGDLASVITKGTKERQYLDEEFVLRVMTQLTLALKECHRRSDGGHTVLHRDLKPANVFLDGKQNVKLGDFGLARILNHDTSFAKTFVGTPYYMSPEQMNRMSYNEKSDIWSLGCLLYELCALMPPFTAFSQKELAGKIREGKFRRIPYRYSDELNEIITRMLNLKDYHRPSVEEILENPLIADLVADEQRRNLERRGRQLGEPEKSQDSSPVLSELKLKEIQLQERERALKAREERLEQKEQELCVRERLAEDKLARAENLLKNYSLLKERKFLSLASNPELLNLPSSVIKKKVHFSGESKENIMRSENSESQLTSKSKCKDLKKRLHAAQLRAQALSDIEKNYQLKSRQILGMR
Put plainly: Inhibition of human recombinant NEK2 at 40 nM related to control ULK1.

In experiment [3] the target is Serine/threonine-protein kinase MARK1 (Homo sapiens) (UniProt Q9P0L2). Put plainly: Inhibition of human recombinant MARK1 at 500 nM in presence of ATP by radiometric assay relative to control.
For experiment [4], the target named is RAC-gamma serine/threonine-protein kinase (Homo sapiens) (UniProt Q9Y243). Put plainly: Inhibition of human recombinant AKT3 at 500 nM related to control ULK1.
The target in experiment [5] is T2, Mitogen-activated protein kinase 12 (Homo sapiens) (UniProt P53778).
T2 sequence (whole entry): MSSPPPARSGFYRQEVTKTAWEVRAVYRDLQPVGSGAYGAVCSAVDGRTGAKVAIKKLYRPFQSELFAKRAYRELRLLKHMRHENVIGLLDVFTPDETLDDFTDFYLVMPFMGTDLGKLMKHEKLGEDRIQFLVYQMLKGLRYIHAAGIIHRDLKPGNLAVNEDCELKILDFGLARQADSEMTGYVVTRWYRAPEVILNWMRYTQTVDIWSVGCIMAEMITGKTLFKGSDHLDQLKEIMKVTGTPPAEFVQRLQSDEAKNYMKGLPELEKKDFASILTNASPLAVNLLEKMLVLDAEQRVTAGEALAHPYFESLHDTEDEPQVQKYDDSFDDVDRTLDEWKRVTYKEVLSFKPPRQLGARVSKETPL
As to the kind of experiment: Inhibition of human recombinant p38gamma at 500 nM related to control ULK1.

Experiment [6] deals with Serine/threonine-protein kinase 24 (Homo sapiens) (UniProt Q9Y6E0). Put plainly: Inhibition of human recombinant MST3 at 500 nM related to control ULK1.
Experiment [7] has as its target T3, Testis-specific serine/threonine-protein kinase 4 (Homo sapiens) (UniProt Q6SA08).
T3 sequence (whole entry): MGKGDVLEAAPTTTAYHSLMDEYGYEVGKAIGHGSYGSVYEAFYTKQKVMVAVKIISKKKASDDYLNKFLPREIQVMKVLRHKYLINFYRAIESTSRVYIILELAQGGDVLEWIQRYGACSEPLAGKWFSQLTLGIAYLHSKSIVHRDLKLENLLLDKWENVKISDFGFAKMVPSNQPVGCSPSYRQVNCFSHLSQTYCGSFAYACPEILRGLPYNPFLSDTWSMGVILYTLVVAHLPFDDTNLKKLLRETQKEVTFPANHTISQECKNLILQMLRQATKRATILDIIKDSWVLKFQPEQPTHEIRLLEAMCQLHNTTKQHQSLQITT
Put plainly: Inhibition of human recombinant TSSK4 at 500 nM in presence of ATP by radiometric assay relative to control.

Experiment [8] deals with T4, Serine/threonine-protein kinase BRSK1 (Homo sapiens) (UniProt Q8TDC3).
T4 sequence (whole entry): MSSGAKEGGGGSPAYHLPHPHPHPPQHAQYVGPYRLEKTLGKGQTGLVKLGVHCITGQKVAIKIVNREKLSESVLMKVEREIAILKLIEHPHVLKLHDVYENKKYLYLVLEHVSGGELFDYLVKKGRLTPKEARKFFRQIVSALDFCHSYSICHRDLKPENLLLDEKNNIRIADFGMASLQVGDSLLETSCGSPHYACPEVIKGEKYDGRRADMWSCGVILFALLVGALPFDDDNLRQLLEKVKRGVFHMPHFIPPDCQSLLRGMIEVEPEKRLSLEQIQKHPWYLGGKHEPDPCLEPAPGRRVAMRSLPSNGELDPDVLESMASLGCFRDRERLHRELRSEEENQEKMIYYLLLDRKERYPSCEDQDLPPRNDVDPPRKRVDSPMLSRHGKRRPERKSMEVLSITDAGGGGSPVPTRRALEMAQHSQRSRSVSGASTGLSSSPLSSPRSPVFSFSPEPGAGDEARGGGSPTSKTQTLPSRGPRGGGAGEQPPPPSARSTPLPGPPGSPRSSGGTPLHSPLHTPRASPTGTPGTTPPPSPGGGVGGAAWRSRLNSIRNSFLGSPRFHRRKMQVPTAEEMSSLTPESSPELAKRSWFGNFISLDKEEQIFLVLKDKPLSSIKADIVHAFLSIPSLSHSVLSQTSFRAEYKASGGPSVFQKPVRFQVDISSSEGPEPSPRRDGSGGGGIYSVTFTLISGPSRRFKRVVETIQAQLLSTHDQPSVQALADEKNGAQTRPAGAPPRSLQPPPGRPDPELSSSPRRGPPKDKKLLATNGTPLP
As to the kind of experiment: Inhibition of human recombinant BRSK1 at 15 nM in presence of ATP by radiometric assay relative to control. In a few lines: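 Part of a radiometric in vitro activity panel of 327 recombinant human kinases. Each kinase was tested in duplicate at one inhibitor concentration. Activity remaining was expressed as a percentage of the vehicle control, and percent inhibition was taken as 100 minus that value.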

Sequence of Serine/threonine-protein kinase MARK1 (Homo sapiens) (Q9P0L2 whole entry, looked up): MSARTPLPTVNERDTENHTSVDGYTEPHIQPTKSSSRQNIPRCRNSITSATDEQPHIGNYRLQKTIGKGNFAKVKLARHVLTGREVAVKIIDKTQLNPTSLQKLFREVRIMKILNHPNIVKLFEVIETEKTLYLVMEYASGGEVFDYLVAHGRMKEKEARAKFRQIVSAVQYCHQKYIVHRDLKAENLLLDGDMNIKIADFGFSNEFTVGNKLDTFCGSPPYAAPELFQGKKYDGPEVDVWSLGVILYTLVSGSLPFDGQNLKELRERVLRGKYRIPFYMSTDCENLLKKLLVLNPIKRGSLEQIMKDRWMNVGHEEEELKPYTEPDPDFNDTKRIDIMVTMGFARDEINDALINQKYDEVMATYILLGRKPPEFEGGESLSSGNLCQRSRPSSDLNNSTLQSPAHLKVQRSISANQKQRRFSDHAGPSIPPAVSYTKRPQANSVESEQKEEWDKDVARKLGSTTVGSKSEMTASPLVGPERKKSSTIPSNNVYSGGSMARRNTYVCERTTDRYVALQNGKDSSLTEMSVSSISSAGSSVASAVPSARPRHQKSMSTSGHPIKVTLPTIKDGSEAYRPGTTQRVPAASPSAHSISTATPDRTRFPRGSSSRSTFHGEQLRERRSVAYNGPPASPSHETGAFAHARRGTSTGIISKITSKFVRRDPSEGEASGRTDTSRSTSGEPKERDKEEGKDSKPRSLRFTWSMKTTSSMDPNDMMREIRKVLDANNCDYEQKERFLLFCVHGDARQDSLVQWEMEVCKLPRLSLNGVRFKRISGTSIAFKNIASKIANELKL
Sequence of Serine/threonine-protein kinase 24 (Homo sapiens) (Q9Y6E0 whole entry, looked up): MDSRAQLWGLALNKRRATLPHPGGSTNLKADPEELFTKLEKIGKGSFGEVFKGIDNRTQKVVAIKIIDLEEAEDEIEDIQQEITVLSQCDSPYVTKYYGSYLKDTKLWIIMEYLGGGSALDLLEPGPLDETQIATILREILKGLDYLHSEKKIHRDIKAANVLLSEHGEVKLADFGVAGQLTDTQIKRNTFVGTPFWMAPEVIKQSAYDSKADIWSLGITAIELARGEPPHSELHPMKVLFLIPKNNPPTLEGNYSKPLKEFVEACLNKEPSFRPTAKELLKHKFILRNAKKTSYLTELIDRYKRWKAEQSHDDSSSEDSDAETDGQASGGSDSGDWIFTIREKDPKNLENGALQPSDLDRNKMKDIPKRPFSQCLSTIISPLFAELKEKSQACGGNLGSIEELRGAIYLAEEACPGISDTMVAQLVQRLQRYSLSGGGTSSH
Sequence of RAC-gamma serine/threonine-protein kinase (Homo sapiens) (Q9Y243 whole entry): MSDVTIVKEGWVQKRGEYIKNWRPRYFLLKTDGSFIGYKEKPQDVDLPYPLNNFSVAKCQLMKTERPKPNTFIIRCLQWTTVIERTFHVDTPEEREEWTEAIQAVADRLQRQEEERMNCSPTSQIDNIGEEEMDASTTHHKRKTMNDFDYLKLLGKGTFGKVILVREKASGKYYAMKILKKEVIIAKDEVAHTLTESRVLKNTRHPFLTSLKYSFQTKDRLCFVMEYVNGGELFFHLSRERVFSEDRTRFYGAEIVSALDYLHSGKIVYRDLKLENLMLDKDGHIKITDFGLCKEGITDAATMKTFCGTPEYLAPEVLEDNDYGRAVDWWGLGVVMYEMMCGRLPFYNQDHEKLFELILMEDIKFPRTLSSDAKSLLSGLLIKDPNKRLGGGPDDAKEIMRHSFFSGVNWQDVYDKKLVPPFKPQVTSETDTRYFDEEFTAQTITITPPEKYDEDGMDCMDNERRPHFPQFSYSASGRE
Sequence of Dual specificity tyrosine-phosphorylation-regulated kinase 1B (Homo sapiens) (Q9Y463 whole entry, looked up): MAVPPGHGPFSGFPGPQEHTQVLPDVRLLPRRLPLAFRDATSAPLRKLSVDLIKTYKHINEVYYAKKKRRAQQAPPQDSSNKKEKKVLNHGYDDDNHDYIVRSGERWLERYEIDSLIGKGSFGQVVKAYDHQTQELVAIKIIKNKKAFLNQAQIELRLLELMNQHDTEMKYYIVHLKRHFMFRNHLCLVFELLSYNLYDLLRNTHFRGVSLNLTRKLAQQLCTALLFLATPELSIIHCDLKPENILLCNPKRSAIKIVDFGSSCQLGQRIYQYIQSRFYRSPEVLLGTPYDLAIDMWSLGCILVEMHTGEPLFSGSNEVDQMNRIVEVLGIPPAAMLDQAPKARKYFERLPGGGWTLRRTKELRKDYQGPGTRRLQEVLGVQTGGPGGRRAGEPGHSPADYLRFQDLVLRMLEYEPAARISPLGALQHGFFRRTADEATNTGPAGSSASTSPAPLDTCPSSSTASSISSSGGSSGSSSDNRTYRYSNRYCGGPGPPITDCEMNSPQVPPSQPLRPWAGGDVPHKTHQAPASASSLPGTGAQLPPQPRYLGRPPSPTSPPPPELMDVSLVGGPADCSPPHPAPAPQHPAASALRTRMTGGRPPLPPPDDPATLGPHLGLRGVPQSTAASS

Take `O=C(N[C@@H](C1CC1)C(F)(F)F)c1cc(-c2cnn3cc(-c4ccc(F)cc4)cnc23)cs1`: the fold change (FC) came out at 0.42 in experiment [1] and 0 in experiment [2].

For orientation: inhibition means how much of the control response was suppressed. For `CNC(=O)c1ccccc1Oc1nc(Nc2cc(OC)c(OC)c(OC)c2)ncc1Br`, the values for the inhibition in experiment [3] and in experiment [7] were 54% and 0%, respectively. Further, the fold change (FC) stood at 0.07 in experiment [4], 0 in experiment [5] and 0.78 in experiment [6].

As to `CC(C)[C@H](NC(=O)c1cc(-c2cnn3cc(-c4ccc(OCCN5CCCCC5)cc4)cnc23)cs1)C(F)(F)F`, the inhibition in experiment [8] was determined as 13%.

The record behind these values is ChEMBL document CHEMBL5653631, “A Potent and Selective ULK1 Inhibitor Suppresses Autophagy and Sensitizes Cancer Cells to Nutrient Stress” (iScience, 2018).
